Source: ChEMBL document CHEMBL1212834, “Pyrido[2,3-b]pyrazines, discovery of TRPV1 antagonists with reduced potential for the formation of reactive metabolites” (Bioorg Med Chem Lett, 2010)
Active and inactive are the calls of the source. No cut-off for these calls is given here.

Columns and labels:
[1] = molecular target: Transient receptor potential cation channel subfamily V member 1 (Rattus norvegicus, UniProt O35433); format: functional, tissue-based, Sprague-Dawley, Dorsal root ganglion
[2] = molecular target: Transient receptor potential cation channel subfamily V member 1 (Homo sapiens, UniProt Q8NER1); assay: Antagonist activity at human TRPV1 assessed as inhibition of capsaicin-induced receptor activation by FLIPR assay; format: functional
Transient receptor potential cation channel subfamily V member 1 (Homo sapiens, UniProt Q8NER1), sequence (Q8NER1 whole entry): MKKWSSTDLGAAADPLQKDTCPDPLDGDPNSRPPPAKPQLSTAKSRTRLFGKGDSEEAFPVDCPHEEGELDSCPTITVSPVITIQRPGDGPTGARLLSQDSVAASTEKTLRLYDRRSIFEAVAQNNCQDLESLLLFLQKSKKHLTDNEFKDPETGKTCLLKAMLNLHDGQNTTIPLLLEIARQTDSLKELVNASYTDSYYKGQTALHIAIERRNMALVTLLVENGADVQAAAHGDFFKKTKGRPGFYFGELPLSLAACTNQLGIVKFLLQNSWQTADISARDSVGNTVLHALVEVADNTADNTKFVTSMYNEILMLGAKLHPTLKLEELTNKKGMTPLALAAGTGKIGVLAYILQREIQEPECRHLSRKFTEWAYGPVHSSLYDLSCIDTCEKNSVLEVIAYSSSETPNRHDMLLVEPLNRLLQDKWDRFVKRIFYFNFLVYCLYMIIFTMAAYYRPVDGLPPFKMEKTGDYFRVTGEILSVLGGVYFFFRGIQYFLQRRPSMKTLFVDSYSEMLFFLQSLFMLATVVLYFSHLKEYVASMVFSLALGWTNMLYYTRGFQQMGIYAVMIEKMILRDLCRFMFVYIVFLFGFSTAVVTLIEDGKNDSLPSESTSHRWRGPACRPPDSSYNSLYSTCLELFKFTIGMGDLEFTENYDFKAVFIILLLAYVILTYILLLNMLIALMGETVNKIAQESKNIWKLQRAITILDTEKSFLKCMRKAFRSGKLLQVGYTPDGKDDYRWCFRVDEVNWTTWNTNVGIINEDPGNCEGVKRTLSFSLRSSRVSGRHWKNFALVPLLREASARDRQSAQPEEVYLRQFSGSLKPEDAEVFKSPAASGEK
Method in brief: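 Human TRPV1 activated by capsaicin; inhibition read by FLIPR. IC50 is the mean of ≥3 experiments.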

Liver microsomes = assay: Metabolic stability in human liver microsomes assessed per mg of protein after 1 hr
[3] = Metabolic stability in rat liver microsomes assessed as compound remaining after 10 min; format: ADME, Microsome; details: read-out: Stability
Rattus norvegicus [4] = assay: Antiinflammatory activity in Sprague-Dawley rat assessed as inhibition of carrageenan-induced thermal hyperalgesia at 3 mg/kg, po administered 3.5 hrs after carrageenan challenge measured after 5 hrs; format: functional
Method in brief: (§1)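 Rat carrageenan-induced thermal hyperalgesia. Dosed orally as a suspension in 0.5% methocel; % inhibition reported at each dose.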

Rattus norvegicus [5] = species: Rattus norvegicus; details: 20 mg/kg
Rattus norvegicus [6] = assay: Plasma concentration in Sprague-Dawley rat carrageenan-induced thermal hyperalgesia model at 3 mg/kg, po; format: ADME, organism-based; parameters: dose 3 mg/kg, route oral; details: in vivo
Method in brief: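 Rats given compound orally as a suspension in 0.5% methocel in the carrageenan-induced thermal hyperalgesia model. Plasma sampled immediately after the CITH experiment.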

Rattus norvegicus [7] = assay: Plasma concentration in Sprague-Dawley rat carrageenan-induced thermal hyperalgesia model at 1 mg/kg, po; format: ADME, organism-based; parameters: dose 1 mg/kg, route oral; details: in vivo
Method in brief: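 Plasma sampled immediately after the carrageenan thermal hyperalgesia experiment, following oral dosing as a suspension in 0.5% methocel.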

Rattus norvegicus [8] = assay: Antiinflammatory activity in Sprague-Dawley rat assessed as inhibition of carrageenan-induced thermal hyperalgesia at 1 mg/kg, po administered 3.5 hrs after carrageenan challenge measured after 5 hrs; format: functional
Method in brief: as §1

Rattus norvegicus [9] = assay: Antiinflammatory activity in Sprague-Dawley rat assessed as inhibition of carrageenan-induced thermal hyperalgesia at 0.3 mg/kg, po administered 3.5 hrs after carrageenan challenge measured after 5 hrs; format: functional
Method in brief: as §1

Transient receptor potential cation channel subfamily V member 1 (Rattus norvegicus, UniProt O35433), sequence (O35433 whole entry): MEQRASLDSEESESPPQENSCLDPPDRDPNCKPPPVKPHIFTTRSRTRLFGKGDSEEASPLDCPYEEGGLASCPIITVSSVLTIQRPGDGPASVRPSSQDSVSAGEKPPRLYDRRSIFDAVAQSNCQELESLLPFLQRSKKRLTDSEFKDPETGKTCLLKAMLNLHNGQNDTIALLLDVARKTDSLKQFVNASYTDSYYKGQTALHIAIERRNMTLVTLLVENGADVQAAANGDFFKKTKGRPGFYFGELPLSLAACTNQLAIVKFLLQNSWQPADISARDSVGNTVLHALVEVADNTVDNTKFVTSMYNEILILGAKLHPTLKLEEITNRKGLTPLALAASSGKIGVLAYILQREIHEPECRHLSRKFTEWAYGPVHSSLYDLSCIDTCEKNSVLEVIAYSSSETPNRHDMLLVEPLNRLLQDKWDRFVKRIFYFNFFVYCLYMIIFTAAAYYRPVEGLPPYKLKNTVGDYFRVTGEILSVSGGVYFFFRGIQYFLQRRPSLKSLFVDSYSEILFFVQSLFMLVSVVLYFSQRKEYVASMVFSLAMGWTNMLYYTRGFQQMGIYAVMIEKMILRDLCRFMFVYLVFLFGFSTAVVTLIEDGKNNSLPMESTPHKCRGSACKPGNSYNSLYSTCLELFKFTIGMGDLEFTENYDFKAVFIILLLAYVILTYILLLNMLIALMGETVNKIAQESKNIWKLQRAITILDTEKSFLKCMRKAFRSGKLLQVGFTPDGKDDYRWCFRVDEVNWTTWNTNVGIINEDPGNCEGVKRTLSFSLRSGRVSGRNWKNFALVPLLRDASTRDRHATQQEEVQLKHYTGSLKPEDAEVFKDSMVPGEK

SMILES: FC(F)(F)c1cnc(Nc2ccnc3nc(-c4ncccc4C(F)(F)F)ccc23)nc1Cl
- IC50 [1]: Not Active
- IC50 [2]: 81 nM

SMILES: O=C(O)c1ccnc(-c2ccc3c(Nc4ccc(C(F)(F)F)cn4)ccnc3n2)c1C(F)(F)F
- IC50 [1]: Not Active
- IC50 [2]: 607 nM

SMILES: FC(F)(F)c1cnc(Nc2ccnc3nc(-c4ncccc4C(F)(F)F)ccc23)nc1
- Stability (Liver microsomes): 204 pmol
- IC50 ([1]; read-out: IC50): 4.6 nM
- remaining at 10 min [3]: 100%
- IC50 [2]: 4.4 nM
- inhibition in vivo at 3 mg/kg (Rattus norvegicus [4]): 78%

SMILES: O=C(O)c1nc(Nc2ccnc3nc(-c4ncccc4C(F)(F)F)ccc23)ncc1C(F)(F)F
- IC50 [1]: Not Active
- IC50 [2]: 1450 nM

SMILES: COc1ccc2cc([C@H](C)C(=O)O)ccc2c1
- inhibition (Rattus norvegicus [5]): Active

SMILES: FC(F)(F)c1ccc(Nc2ccnc3nc(-c4ncccc4C(F)(F)F)ccc23)nc1
- INH (Inhibition of MAOB): 2.2 nM
- Stability (Liver microsomes): 169 pmol
- IC50 ([1]; read-out: IC50): 3.2 nM
- concentration (Rattus norvegicus [6]): 1400 nM
- remaining at 10 min [3]: 100%
- concentration (Rattus norvegicus [7]): 300 nM
- inhibition in vivo at 3 mg/kg (Rattus norvegicus [4]): 115%
- inhibition in vivo at 1 mg/kg (Rattus norvegicus [8]): 66%

SMILES: FC(F)(F)c1ccc(Nc2ccnc3nc(-c4ncccc4C(F)(F)F)cnc23)nc1
- Stability (Liver microsomes): < 5 pmol
- IC50 [1]: Not Active
- inhibition in vivo at 0.3 mg/kg (Rattus norvegicus [9]): 85%
- remaining at 10 min [3]: 100%
- IC50 [2]: 0.2 nM
- inhibition in vivo at 3 mg/kg (Rattus norvegicus [4]): 134%

SMILES: N#Cc1nc(Nc2ccnc3nc(-c4ncccc4C(F)(F)F)ccc23)ncc1C(F)(F)F
- IC50 [1]: Not Active
- IC50 [2]: 25.4 nM

SMILES: NC(=O)c1ccnc(-c2ccc3c(Nc4ccc(C(F)(F)F)cn4)ccnc3n2)c1C(F)(F)F
- IC50 [1]: Not Active
- IC50 [2]: 13 nM

SMILES: FC(F)(F)c1ccc(Nc2ccnc3nc(-c4nnccc4C(F)(F)F)ccc23)nc1
- IC50 ([1]; read-out: IC50): 7.1 nM
- IC50 [2]: 8.4 nM

SMILES: FC(F)(F)c1ccc(Nc2ccnc3nc(-c4ccncc4C(F)(F)F)ccc23)nc1
- IC50 [1]: Not Active
- IC50 [2]: 161 nM

SMILES: FC(F)(F)c1ccc(Nc2ccnc3nc(-c4ncc(Br)cc4C(F)(F)F)cnc23)nc1
- IC50 [1]: Not Active
- IC50 [2]: 30 nM

SMILES: FC(F)(F)c1cnc(Nc2ccnc3nc(-c4ncccc4C(F)(F)F)ccc23)cn1
- IC50 ([1]; read-out: IC50): 6.3 nM
- IC50 [2]: 5.5 nM

SMILES: FC(F)(F)c1ccc(Nc2ccnc3nc(-c4ncncc4C(F)(F)F)ccc23)nc1
- IC50 [1]: Not Active
- IC50 [2]: 134 nM

SMILES: C[C@@H]1CN(c2ncccc2C(F)(F)F)CCN1C(=O)Nc1ccc(C(F)(F)F)cc1
- INH (Inhibition of MAOB): 17 nM

SMILES: FC(F)(F)c1csc(Nc2ccnc3nc(-c4ncccc4C(F)(F)F)ccc23)n1
- IC50 [1]: Not Active
- IC50 [2]: 47 nM

SMILES: NC(=O)c1nc(Nc2ccnc3nc(-c4ncccc4C(F)(F)F)ccc23)ncc1C(F)(F)F
- IC50 [1]: Not Active
- IC50 [2]: 48.7 nM

SMILES: N#Cc1cnc(-c2cnc3c(Nc4ccc(C(F)(F)F)cn4)ccnc3n2)c(C(F)(F)F)c1
- IC50 [1]: Not Active
- IC50 [2]: 15 nM

SMILES: FC(F)(F)c1ccc(Nc2ccnc3nc(-c4ncsc4C(F)(F)F)ccc23)nc1
- Stability (Liver microsomes): 356 pmol
- IC50 [1]: Not Active
- remaining at 10 min [3]: 100%
- IC50 [2]: 12 nM

SMILES: O=C(O)c1cnc(-c2cnc3c(Nc4ccc(C(F)(F)F)cn4)ccnc3n2)c(C(F)(F)F)c1
- IC50 [1]: Not Active
- IC50 [2]: 27 nM
